In ChEMBL document CHEMBL4028886 (J Med Chem, 2017):
The source made the active and inactive calls. The calls are words filed in the database; no cut-off is given here.

Assays:
Rattus norvegicus [1] = assay: Neurotoxicity in Sprague-Dawley rat assessed as effect on time spent on revolving rod at 10 mg/kg, ip administered 30 mins prior to test by rotarod test relative to control; assay type: toxicity, organism-based; conditions: in vivo, 0.5 h
Procedure, shortened: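 Male Sprague–Dawley rats, 10 per group, dosed 10 mg/kg ip daily for 10 days and 30 min before testing. DMSO vehicle controls. Rotarod, time spent on the revolving rod recorded.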

Rattus norvegicus [2] = assay: Neurotoxicity in Sprague-Dawley rat assessed as effect on number of crossings of the center at 10 mg/kg, ip administered 30 mins prior to test by open field test relative to control; assay type: toxicity, organism-based; conditions: in vivo, 0.5 h
Procedure, shortened: (§1)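 Male Sprague–Dawley rats, 10 per group, given 10 mg/kg ip daily for 10 days and 30 min before each test. DMSO vehicle group as control. Open field arena 100 × 100 cm with 40 cm walls. Animals video-tracked for 10 min.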

Rattus norvegicus [3] = assay: Neurotoxicity in Sprague-Dawley rat assessed as effect on local movements at 10 mg/kg, ip administered 30 mins prior to test by open field test relative to control; assay type: toxicity, organism-based; conditions: in vivo, 0.5 h; procedure, shortened: as §1
Rattus norvegicus [4] = assay: Neurotoxicity in Sprague-Dawley rat assessed as finger approach score at 10 mg/kg, ip administered 30 mins prior to test (reference value: 1.4 +/- 1.350); assay type: toxicity, organism-based; conditions: in vivo, 0.5 h
Rattus norvegicus [5] = assay: Neurotoxicity in Sprague-Dawley rat assessed as transfer arousal score at 10 mg/kg, ip administered 30 mins prior to test (reference value: 3.1 +/- 0.3162); assay type: toxicity, organism-based; conditions: in vivo, 0.5 h
Rattus norvegicus [6] = assay: Neurotoxicity in Sprague-Dawley rat assessed as grip strength score at 10 mg/kg, ip administered 30 mins prior to test (reference value: 2.4 +/- 1.265); assay type: toxicity, organism-based; conditions: in vivo, 0.5 h
Rattus norvegicus [7] = assay: Neurotoxicity in Sprague-Dawley rat assessed as effect on total distance traveled at 10 mg/kg, ip administered 30 mins prior to test by elevated plus maze test relative to control; assay type: toxicity, organism-based; conditions: in vivo, 0.5 h
Procedure, shortened: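 Male Sprague–Dawley rats, 10 per group, dosed 10 mg/kg ip daily for 10 days and 30 min before testing. DMSO vehicle controls. Elevated plus maze, rats placed centrally and video-tracked. Recorded: time in closed and open arms, arm entries, path length.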

Rattus norvegicus [8] = assay: Neurotoxicity in Sprague-Dawley rat assessed as effect on large movements at 10 mg/kg, ip administered 30 mins prior to test by open field test relative to control; assay type: toxicity, organism-based; conditions: in vivo, 0.5 h; procedure, shortened: as §1
[9] = biological target: Sodium-dependent dopamine transporter (Homo sapiens, UniProt Q01959); assay: Displacement of [3H]WIN 35,428 from human DAT expressed in HEK293 cells at 1 and 3 uM after 30 mins in presence of increasing concentration of cocaine by liquid scintillation counting; assay type: cell-based
Chain of Sodium-dependent dopamine transporter (Q01959 whole entry): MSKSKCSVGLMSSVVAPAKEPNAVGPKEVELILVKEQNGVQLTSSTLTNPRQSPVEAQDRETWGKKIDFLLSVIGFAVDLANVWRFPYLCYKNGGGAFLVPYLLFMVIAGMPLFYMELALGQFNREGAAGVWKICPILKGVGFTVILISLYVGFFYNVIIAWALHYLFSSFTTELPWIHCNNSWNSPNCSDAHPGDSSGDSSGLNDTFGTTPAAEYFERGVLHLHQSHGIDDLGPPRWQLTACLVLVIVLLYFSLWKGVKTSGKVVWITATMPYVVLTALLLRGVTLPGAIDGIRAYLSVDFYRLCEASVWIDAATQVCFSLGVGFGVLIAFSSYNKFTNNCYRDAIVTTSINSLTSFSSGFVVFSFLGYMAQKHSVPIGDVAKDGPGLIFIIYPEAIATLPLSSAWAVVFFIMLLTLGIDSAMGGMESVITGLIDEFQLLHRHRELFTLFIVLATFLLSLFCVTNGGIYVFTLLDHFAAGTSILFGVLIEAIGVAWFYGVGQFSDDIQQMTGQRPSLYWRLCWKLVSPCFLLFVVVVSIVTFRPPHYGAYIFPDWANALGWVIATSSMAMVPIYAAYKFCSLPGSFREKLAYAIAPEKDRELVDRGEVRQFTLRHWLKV
Procedure, shortened: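 Intact HEK-DAT cells on PDL-coated plates, in binding buffer (HEPES, NaCl, KCl, CaCl2, MgCl2, 10 μM ZnCl2, glucose, pH 7,3). Incubated with ~10 nM [3H]WIN 35,428, fixed concentrations of test compound and cocaine 0.001–1 μM, 30 min at 25 °C. Nonspecific binding defined with 30 μM mazindol. Cells lysed in 1% SDS and counted by scintillation. Reciprocal of bound (fmol) plotted against cocaine concentration as Dixon plot. Three experiments in triplicate, mean ± SD.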

**Q.** `[O-][S+](Cc1cccs1)C(c1ccccc1)c1ccccc1` (centres undefined) was tested. Which Activity (Rattus norvegicus [1]) did it give?
**A.** Non-Toxic

**Q.** What about the Activity (Rattus norvegicus [2]) of the same molecule?
**A.** Non-Toxic

**Q.** What about the Activity (Rattus norvegicus [3]) of the same molecule?
**A.** Non-Toxic

**Q.** And the Activity (Rattus norvegicus [4])?
**A.** 1.4

**Q.** What about the Activity (Rattus norvegicus [5]) of the same molecule?
**A.** 3.2

**Q.** And the Activity (Rattus norvegicus [6])?
**A.** 3

**Q.** And the Activity (Rattus norvegicus [7])?
**A.** Non-Toxic

**Q.** What about the Activity (Rattus norvegicus [8]) of the same molecule?
**A.** Non-Toxic

**Q.** And the inhibition [9]?
**A.** Active
